{
  "source": "ChEMBL document CHEMBL4732120",
  "about": "“Discovery of novel PARP/PI3K dual inhibitors with high efficiency against BRCA-proficient triple negative breast cancer” (Eur J Med Chem, 2021)",
  "key": {"[1]": {"biological_target": "T1, Poly [ADP-ribose] polymerase 1 (Homo sapiens, UniProt P09874)", "T1 sequence (P09874 whole entry)": "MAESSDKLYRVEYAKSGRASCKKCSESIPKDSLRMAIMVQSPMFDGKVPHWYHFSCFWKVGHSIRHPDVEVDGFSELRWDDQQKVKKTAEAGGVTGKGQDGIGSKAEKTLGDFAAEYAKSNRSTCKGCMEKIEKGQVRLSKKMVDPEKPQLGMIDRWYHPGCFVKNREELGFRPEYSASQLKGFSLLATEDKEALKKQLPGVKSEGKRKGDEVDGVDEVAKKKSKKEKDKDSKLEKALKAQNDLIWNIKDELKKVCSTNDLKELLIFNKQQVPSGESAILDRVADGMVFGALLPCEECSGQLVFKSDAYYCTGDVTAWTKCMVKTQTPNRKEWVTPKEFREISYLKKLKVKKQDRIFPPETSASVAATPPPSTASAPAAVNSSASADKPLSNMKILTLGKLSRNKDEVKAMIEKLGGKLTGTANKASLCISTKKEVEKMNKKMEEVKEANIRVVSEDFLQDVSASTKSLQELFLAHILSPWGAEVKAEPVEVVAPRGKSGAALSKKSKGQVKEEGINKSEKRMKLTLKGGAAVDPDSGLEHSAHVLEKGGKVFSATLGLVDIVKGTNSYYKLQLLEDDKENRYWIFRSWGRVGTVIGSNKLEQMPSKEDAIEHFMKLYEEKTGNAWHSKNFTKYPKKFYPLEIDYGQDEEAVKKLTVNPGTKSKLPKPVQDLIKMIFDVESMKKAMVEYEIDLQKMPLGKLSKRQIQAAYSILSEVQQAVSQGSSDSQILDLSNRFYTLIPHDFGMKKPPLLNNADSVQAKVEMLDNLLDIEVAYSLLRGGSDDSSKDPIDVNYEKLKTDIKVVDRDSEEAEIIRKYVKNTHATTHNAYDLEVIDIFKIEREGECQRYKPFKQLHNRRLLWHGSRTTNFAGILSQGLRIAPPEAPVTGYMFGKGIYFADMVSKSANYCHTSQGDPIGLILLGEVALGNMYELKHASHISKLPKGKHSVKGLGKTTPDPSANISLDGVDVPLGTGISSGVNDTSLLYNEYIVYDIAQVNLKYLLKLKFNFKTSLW", "settings": "dose 10.0 nM"}, "[2]": {"biological_target": "T2, Phosphatidylinositol 4,5-bisphosphate 3-kinase catalytic subunit alpha isoform (Homo sapiens, UniProt P42336)", "T2 sequence (P42336 whole entry, canonical isoform)": "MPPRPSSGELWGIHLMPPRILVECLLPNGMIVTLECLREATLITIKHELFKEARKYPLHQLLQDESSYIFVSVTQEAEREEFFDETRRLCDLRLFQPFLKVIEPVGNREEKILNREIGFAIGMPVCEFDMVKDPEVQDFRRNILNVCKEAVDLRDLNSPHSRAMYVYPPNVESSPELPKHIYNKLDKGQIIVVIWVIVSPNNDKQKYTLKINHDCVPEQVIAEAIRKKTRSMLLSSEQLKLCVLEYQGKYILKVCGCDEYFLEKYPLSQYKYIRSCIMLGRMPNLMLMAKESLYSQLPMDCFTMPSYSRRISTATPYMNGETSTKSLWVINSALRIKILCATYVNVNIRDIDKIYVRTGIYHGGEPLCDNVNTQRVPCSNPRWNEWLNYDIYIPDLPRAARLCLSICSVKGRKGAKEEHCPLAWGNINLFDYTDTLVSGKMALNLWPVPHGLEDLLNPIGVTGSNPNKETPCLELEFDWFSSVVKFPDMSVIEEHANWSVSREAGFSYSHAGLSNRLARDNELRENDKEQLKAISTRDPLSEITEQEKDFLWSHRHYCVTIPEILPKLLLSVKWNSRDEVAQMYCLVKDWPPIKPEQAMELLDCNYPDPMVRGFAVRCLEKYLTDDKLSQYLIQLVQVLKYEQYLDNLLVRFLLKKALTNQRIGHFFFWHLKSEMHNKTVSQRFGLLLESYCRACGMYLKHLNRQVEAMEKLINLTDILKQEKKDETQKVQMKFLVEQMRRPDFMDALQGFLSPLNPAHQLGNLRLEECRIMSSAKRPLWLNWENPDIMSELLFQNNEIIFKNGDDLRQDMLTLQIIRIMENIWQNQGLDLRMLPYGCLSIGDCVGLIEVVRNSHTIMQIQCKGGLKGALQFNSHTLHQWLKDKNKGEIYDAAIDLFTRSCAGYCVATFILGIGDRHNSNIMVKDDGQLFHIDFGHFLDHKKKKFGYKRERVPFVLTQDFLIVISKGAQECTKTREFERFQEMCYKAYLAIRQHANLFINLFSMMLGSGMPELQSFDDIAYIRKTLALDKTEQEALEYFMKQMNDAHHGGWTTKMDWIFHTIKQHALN", "assay": "Inhibition of PI3Kalpha (unknown origin) at 100 nM relative to control"}, "[3]": {"assay": "Solubility of compound at pH 7", "format": "physicochemical", "settings": "buffer"}, "[4]": {"biological_target": "T2, Phosphatidylinositol 4,5-bisphosphate 3-kinase catalytic subunit alpha isoform", "assay": "Inhibition of PI3Kalpha (unknown origin)", "method_in_brief": "(§1)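 PARP-1 and PI3Kα enzyme inhibition. IC50 taken from dose-response curves and given as mean ± SD of three independent experiments.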"}, "[5]": {"assay": "Solubility of compound", "format": "physicochemical"}, "[6]": {"biological_target": "T1, Poly [ADP-ribose] polymerase 1", "assay": "Inhibition of PARP1 (unknown origin)", "method_in_brief": "as §1"}, "[7]": {"system": "MDA-MB-468", "assay": "Antiproliferative activity against human MDA-MB-468 cells measured after 7 days by Celltiter-glo assay", "format": "functional, cell-based", "settings": "MDA-MB-468, 168 h", "method_in_brief": "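MDA-MB-468 cells grown in RPMI1640 with 10% FBS at 37 °C, 5% CO2. Seeded the day before dosing, grown 12 h, then exposed to a range of concentrations for 7 days. Viability read by CellTiter-Glo luminescence after 10 min at room temperature. Inhibition % = (1 − (RLU cpd − blank)/(RLU DMSO − blank)) × 100. IC50 from nonlinear regression of normalized dose-response.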"}, "[8]": {"system": "MDA-MB-468", "assay": "Inhibition of PARP1/PI3Kalpha in human MDA-MB-468 cells assessed as down regulation of BRCA2 mRNA expression at 2 uM by RT-PCR analysis"}, "[9]": {"system": "MDA-MB-468", "assay": "Antitumor activity against human MDA-MB-468 cells xenografted in BALB/c mouse assessed as tumor growth inhibition at 50 mg/kg, ip administered every two days for 34 days relative to control", "settings": "MDA-MB-468, ip, 816 h, read-out: TGI"}, "[10]": {"system": "MDA-MB-468", "assay": "Induction of apoptosis in human MDA-MB-468 cells assessed as necrotic cells at 2 uM measured after 72 hrs by Annexin V-FITC/propidium iodide staining based flow cytometry (reference value: 0.13%)", "format": "functional"}, "[11]": {"system": "MDA-MB-468", "assay": "Inhibition of PARP1/PI3Kalpha in human MDA-MB-468 cells assessed as down regulation of BRCA1 mRNA expression at 2 uM by RT-PCR analysis"}, "[12]": {"system": "MDA-MB-468", "assay": "Induction of apoptosis in human MDA-MB-468 cells assessed as viable cells at 2 uM measured after 72 hrs by Annexin V-FITC/propidium iodide staining based flow cytometry (reference value: 95.2%)", "format": "functional", "settings": "read-out: Activity"}, "[13]": {"system": "MDA-MB-468", "assay": "Induction of apoptosis in human MDA-MB-468 cells assessed as early apoptotic cells at 2 uM measured after 72 hrs by Annexin V-FITC/propidium iodide staining based flow cytometry (reference value: 3.88%)", "format": "functional"}, "[14]": {"system": "MDA-MB-468", "assay": "Inhibition of PARP1/PI3Kalpha in human MDA-MB-468 cells assessed as down regulation of BRCA1 mRNA expression at 1 uM by RT-PCR analysis"}, "[15]": {"system": "MDA-MB-468", "assay": "Inhibition of PARP1/PI3Kalpha in human MDA-MB-468 cells assessed as down regulation of BRCA2 mRNA expression at 1 uM by RT-PCR analysis"}, "[16]": {"system": "MDA-MB-468", "assay": "Induction of apoptosis in human MDA-MB-468 cells assessed as viable cells at 1 uM measured after 72 hrs by Annexin V-FITC/propidium iodide staining based flow cytometry (reference value: 95.2%)", "format": "functional", "settings": "read-out: Activity"}, "[17]": {"system": "MDA-MB-468", "assay": "Induction of apoptosis in human MDA-MB-468 cells assessed as early apoptotic cells at 1 uM measured after 72 hrs by Annexin V-FITC/propidium iodide staining based flow cytometry (reference value: 3.88%)", "format": "functional"}, "[18]": {"system": "MDA-MB-468", "assay": "Induction of apoptosis in human MDA-MB-468 cells assessed as necrotic cells at 1 uM measured after 72 hrs by Annexin V-FITC/propidium iodide staining based flow cytometry (reference value: 0.13%)", "format": "functional"}, "[19]": {"system": "MDA-MB-468", "assay": "Induction of apoptosis in human MDA-MB-468 cells assessed as late apoptotic cells at 1 uM measured after 72 hrs by Annexin V-FITC/propidium iodide staining based flow cytometry (reference value: 0.78%)", "format": "functional"}, "[20]": {"system": "MDA-MB-468", "assay": "Antitumor activity against human MDA-MB-468 cells xenografted in BALB/c mouse assessed as tumor growth inhibition at 27.5 mg/kg, ip administered every two days for 34 days relative to control", "settings": "MDA-MB-468, ip, 816 h, read-out: TGI"}},
  "note": "Activity calls are given as the source filed them. No cut-off for these calls is given here.",
  "data": [
    {"smiles": "NC(=O)c1cccc2cc(C(=O)N3CCN(c4nc(N5CCOCC5)nc(-n5c(C(F)F)nc6ccccc65)n4)CC3)oc12", "values": [
      {"measurement": "inhibition", "setting": "[1]", "result": 36, "unit": "%"},
      {"measurement": "inhibition", "setting": "[2]", "result": 29, "unit": "%"}
    ]},
    {"smiles": "Cl.NC(=O)c1cccc2cc(C(=O)N3CCN(c4nc(-c5cnc(NC(=O)CN6CCOCC6)cc5C(F)(F)F)nc(N5CCOCC5)n4)CC3)oc12", "values": [
      {"measurement": "solubility", "setting": "[3]", "result": "> 10", "unit": "mg/mL"}
    ]},
    {"smiles": "NC(=O)c1cccc2cc(C(=O)N3CCN(c4cc(-c5cnc(N)cc5C(F)(F)F)nc(N5CCOCC5)n4)CC3)oc12", "values": [
      {"measurement": "inhibition", "setting": "[1]", "result": 51, "unit": "%"},
      {"measurement": "inhibition", "setting": "[2]", "result": 80, "unit": "%"}
    ]},
    {"smiles": "NC(=O)c1cccc2cc(C(=O)N3CCN(c4cc(-n5c(C(F)F)nc6ccccc65)nc(N5CCOCC5)n4)CC3)oc12", "values": [
      {"measurement": "inhibition", "setting": "[1]", "result": 38, "unit": "%"},
      {"measurement": "inhibition", "setting": "[2]", "result": 26, "unit": "%"}
    ]},
    {"smiles": "NC(=O)c1cccc2cc(C(=O)N3CCN(c4nc(-c5cnc(N)nc5)nc(N5CCOCC5)n4)CC3)oc12", "values": [
      {"measurement": "inhibition", "setting": "[1]", "result": 70, "unit": "%"},
      {"measurement": "IC50", "setting": "[4]", "result": 0.0063, "unit": "µM"},
      {"measurement": "solubility", "setting": "[5]", "result": "Insoluble"},
      {"measurement": "inhibition", "setting": "[2]", "result": 86, "unit": "%"},
      {"measurement": "IC50", "setting": "[6]", "result": 0.0058, "unit": "µM"}
    ]},
    {"smiles": "Cl.NC(=O)c1cccc2cc(C(=O)N3CCN(c4nc(-c5cnc(N)cc5C(F)(F)F)nc(N5CCOCC5)n4)CC3)oc12", "values": [
      {"measurement": "solubility", "setting": "[3]", "result": "< 0.1", "unit": "mg/mL"}
    ]},
    {"smiles": "NC(=O)c1cccc2cc(C(=O)N3CCN(c4nc(-c5cnc(N)cc5C(F)(F)F)nc(N5CCOCC5)n4)CC3)oc12", "note": "[listing 1 of 2 here]", "values": [
      {"measurement": "IC50", "setting": "[7]", "result": 4.06, "unit": "µM"},
      {"measurement": "IC50", "setting": "[4]", "result": 0.0396, "unit": "µM"},
      {"measurement": "IC50", "setting": "[6]", "result": 0.0073, "unit": "µM"}
    ]},
    {"smiles": "O=C(c1cc(Cc2n[nH]c(=O)c3ccccc23)ccc1F)N1CCN(C(=O)C2CC2)CC1", "note": "[OLAPARIB]", "values": [
      {"measurement": "inhibition", "setting": "[8]", "result": "Active"},
      {"measurement": "inhibition in vivo at 50 mg/kg", "setting": "[9]", "result": 28.5, "unit": "%"},
      {"measurement": "Activity", "setting": "[10]", "result": 0.16, "unit": "%"},
      {"measurement": "inhibition", "setting": "[11]", "result": "Active"},
      {"measurement": "viability at 2 µM", "setting": "[12]", "result": 91.5, "unit": "%"},
      {"measurement": "Activity", "setting": "[13]", "result": 6.6, "unit": "%"}
    ]},
    {"smiles": "NC(=O)c1cccc2cc(C(=O)N3CCN(c4nc(-c5cnc(NC(=O)CN6CCOCC6)cc5C(F)(F)F)nc(N5CCOCC5)n4)CC3)oc12", "values": [
      {"measurement": "inhibition", "setting": "[14]", "result": "Active"},
      {"measurement": "inhibition", "setting": "[15]", "result": "Active"}
    ]},
    {"smiles": "NC(=O)c1cccc2cc(C(=O)N3CCN(c4nc(-c5ccc(N)nc5)nc(N5CCOCC5)n4)CC3)oc12", "values": [
      {"measurement": "inhibition", "setting": "[1]", "result": 61, "unit": "%"},
      {"measurement": "IC50", "setting": "[4]", "result": 0.119, "unit": "µM"},
      {"measurement": "inhibition", "setting": "[2]", "result": 79, "unit": "%"},
      {"measurement": "IC50", "setting": "[6]", "result": 0.0108, "unit": "µM"}
    ]},
    {"smiles": "Nc1cc(C(F)(F)F)c(-c2cc(N3CCOCC3)nc(N3CCOCC3)n2)cn1", "note": "[BUPARLISIB]", "values": [
      {"measurement": "viability at 1 µM", "setting": "[16]", "result": 91.9, "unit": "%"},
      {"measurement": "Activity", "setting": "[17]", "result": 6.13, "unit": "%"},
      {"measurement": "Activity", "setting": "[18]", "result": 0.16, "unit": "%"},
      {"measurement": "inhibition", "setting": "[14]", "result": "Active"},
      {"measurement": "inhibition", "setting": "[15]", "result": "Active"},
      {"measurement": "inhibition", "setting": "[2]", "result": 82, "unit": "%"},
      {"measurement": "Activity", "setting": "[19]", "result": 1.82, "unit": "%"},
      {"measurement": "inhibition in vivo at 27.5 mg/kg", "setting": "[20]", "result": 33.4, "unit": "%"}
    ]},
    {"smiles": "NC(=O)c1cccc2cc(C(=O)N3CCN(c4nc(-c5ccc6[nH]ccc6c5)nc(N5CCOCC5)n4)CC3)oc12", "values": [
      {"measurement": "inhibition", "setting": "[1]", "result": 62, "unit": "%"},
      {"measurement": "inhibition", "setting": "[2]", "result": 8, "unit": "%"}
    ]},
    {"smiles": "NC(=O)c1cccc2cc(C(=O)N3CCN(c4nc(-c5ccc(N)c(F)c5)nc(N5CCOCC5)n4)CC3)oc12", "values": [
      {"measurement": "inhibition", "setting": "[1]", "result": 51, "unit": "%"},
      {"measurement": "inhibition", "setting": "[2]", "result": 5, "unit": "%"}
    ]},
    {"smiles": "NC(=O)c1cccc2cc(C(=O)N3CCN(c4cc(-c5cnc(N)nc5)nc(N5CCOCC5)n4)CC3)oc12", "values": [
      {"measurement": "inhibition", "setting": "[1]", "result": 85, "unit": "%"},
      {"measurement": "inhibition", "setting": "[2]", "result": 60, "unit": "%"}
    ]},
    {"smiles": "NC(=O)c1cccc2cc(C(=O)N3CCN(c4nc(-c5cnc(N)cc5C(F)(F)F)nc(N5CCOCC5)n4)CC3)oc12", "note": "[listing 2 of 2 here]", "values": [
      {"measurement": "inhibition", "setting": "[1]", "result": 60, "unit": "%"},
      {"measurement": "inhibition", "setting": "[2]", "result": 77, "unit": "%"}
    ]}
  ]
}
